Results on 2 compounds are retold here after ChEMBL document CHEMBL4725282, “Discovery of a Conformationally Constrained Oxazolidinone with Improved Safety and Efficacy Profiles for the Treatment of Multidrug-Resistant Tuberculosis” (J Med Chem, 2020).

A short description of series [1]: Tmax in Balb/c mouse at 2.5 mg/kg, iv by LC-MS/MS analysis. The class given is ADME, organism-based. The conditions noted are these: in vivo. Put shortly: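 Female BALB/c mice, 20-25 g, five per route. Dosed 25 mg/kg p.o. in 0.5% carboxymethyl cellulose or 2.5 mg/kg i.v. in 10% DMSO/saline. Blood sampled 5 min-72 h (p.o.) or 2 min-48 h (i.v.), quantified by LC/MS/MS with ESI+. Parameters by non-compartmental analysis; F = (AUCpo×dose_iv)/(AUCiv×dose_po)×100%.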

The nature of series [2]: Toxicity in male Sprague-Dawley rat assessed as change in white blood cell count at 50 mg/kg/day, po administered for 4 weeks followed by 2 week recovery period (Rvb =6.12 +/- 1.10 10^9/L). The class given is organism-based. The conditions noted are these: in vivo, 672 h. Put shortly: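 SD rats aged 6-7 weeks, 24 per group (12 female, 12 male): vehicle, 50, 150 or 450 mg/kg/day given orally once daily for 4 weeks, then 2-week recovery. 8 per sex per group dissected after the last dose and 4 per sex after 14-day recovery. Hematology included WBC count, reported as mean ± SD (n = 12), compared with vehicle.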

The nature of series [3]: Toxicity in female Sprague-Dawley rat assessed as change in neutrophil level at 50 mg/kg/day, po administered for 4 weeks followed by 2 week recovery period (Rvb =18.5 +/- 5.3 %). The class given is organism-based. The conditions noted are these: in vivo, 672 h.
In series [4] the target is Cytochrome P450 2C19 (Homo sapiens, UniProt P33261). The series can be described thus: Inhibition of CYP2C19 in human liver microsomes after 20 mins by LC-MS/MS analysis. It is filed as ADME. Put shortly:
(§1)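 Human liver microsomes (0.2 mg/mL) in phosphate buffer, 20 min incubation with compound at 0.1-50 μM alongside isoform-specific substrates and a positive control. Substrate remaining monitored by LC-MS/MS at each concentration; IC50 derived.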

Series [5] can be described thus: Toxicity in female Sprague-Dawley rat assessed as change in mean corpuscular volume at 450 mg/kg/day, po administered for 4 weeks followed by 2 week recovery period (Rvb =56.1 +/- 0.8 fL). The class given is organism-based. The conditions noted are these: in vivo, 672 h.
The nature of series [6]: Toxicity in male Sprague-Dawley rat assessed as change in hemoglobin count at 150 mg/kg/day, po administered for 4 weeks followed by 2 week recovery period (Rvb =144 +/- 5 g/L). The class given is organism-based. The conditions noted are these: in vivo, 672 h.
Series [7] can be described thus: Toxicity in female Sprague-Dawley rat assessed as change in hemoglobin count at 150 mg/kg/day, po administered for 4 weeks followed by 2 week recovery period (Rvb =136 +/- 7 g/L). The conditions noted are these: in vivo, 672 h. The class given is organism-based.
Series [8] is described as follows: Toxicity in male Sprague-Dawley rat assessed as change in mean corpuscular volume at 450 mg/kg/day, po administered for 4 weeks followed by 2 week recovery period (Rvb =57.5 +/- 2.0 fL). The class given is organism-based. The conditions noted are these: in vivo, 672 h.
The nature of series [9]: Toxicity in female Sprague-Dawley rat assessed as change in neutrophil level at 150 mg/kg/day, po administered for 4 weeks followed by 2 week recovery period (Rvb =18.5 +/- 5.3 %). It is filed as organism-based. The conditions noted are these: in vivo, 672 h.
Series [10] is described as follows: Toxicity in male Sprague-Dawley rat assessed as change in hematocrit level at 150 mg/kg/day, po administered for 4 weeks followed by 2 week recovery period (Rvb =45.2 +/- 1.7 %). It is filed as organism-based. The conditions noted are these: in vivo, 672 h.
The nature of series [11]: Toxicity in female Sprague-Dawley rat assessed as change in reticulocyte level at 150 mg/kg/day, po administered for 4 weeks followed by 2 week recovery period (Rvb =2.85 +/- 0.53 %). It is filed as organism-based. The conditions noted are these: in vivo, 672 h.
Series [12] can be described thus: Toxicity in male Sprague-Dawley rat assessed as change in mean platelet volume at 450 mg/kg/day, po administered for 4 weeks followed by 2 week recovery period (Rvb =7.0 +/- 0.4 fL). The conditions noted are these: in vivo, 672 h. It is filed as organism-based.
Series [13] is described as follows: Toxicity in female Sprague-Dawley rat assessed as ophthalmic changes at 50 to 450 mg/kg/day, po administered for 4 weeks measured within 7 days of post last dose. It is filed as organism-based. The conditions noted are these: in vivo, 672 h, dose 50-450 mg/kg/day. The gist of the method: (§2)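 SD rats, 6-7 weeks old (96 in total), split into vehicle, 50, 150 and 450 mg/kg/day groups of 12 females and 12 males each, given oral doses once daily for 4 weeks, then 2 weeks of recovery. Mortality, body weight, food intake, eyes, urine and neuropsychic signs were observed. Organ and bone marrow histopathology was done on 8 rats per sex per group after the last dose and on the remaining 4 per sex after 14 days of recovery.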

The nature of series [14]: Toxicity in female Sprague-Dawley rat assessed as change in white blood cell count at 150 mg/kg/day, po administered for 4 weeks followed by 2 week recovery period (Rvb =3.61 +/- 0.75 10^9/L). It is filed as organism-based. The conditions noted are these: in vivo, 672 h.
Series [15] is described as follows: Half life in cynomolgus monkey hepatocytes at 2 uM by LC-MS/MS analysis. The class given is ADME, cell-based, Macaca fascicularis, Hepatocyte. Put shortly: (§3)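 Hepatocytes (male CD-1 mouse, male SD rat, male beagle dog, male cynomolgus monkey, pooled human), final 1 μM compound and 1 million cells/mL, made by mixing 2 μM compound with 2 million cells/mL. Incubated at 37 °C in a CO2 incubator; sampled at 0, 15, 30, 60, 90 and 120 min. Quenched with methanol/ACN containing 0.1% formic acid. Parent remaining measured by LC-MS/MS.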

Series [16] concerns the target Cytochrome P450 2D6 (Homo sapiens, UniProt P10635). The series can be described thus: Inhibition of CYP2D6 in human liver microsomes after 20 mins by LC-MS/MS analysis. It is filed as ADME. The gist of the method:
as §1
For orientation: Liver microsomes are vesicles of endoplasmic reticulum, rich in cytochrome P450 enzymes.

A short description of series [17]: Toxicity in male Sprague-Dawley rat assessed as effect on food consumption at 50 to 450 mg/kg/day, po administered for 4 weeks measured at 1 week interval. It is filed as organism-based. The conditions noted are these: in vivo, 672 h, dose 50-450 mg/kg/day.
A short description of series [18]: Half life in human hepatocytes at 2 uM by LC-MS/MS analysis. It is filed as ADME, cell-based, Hepatocyte. The gist of the method: as §3
Series [19] can be described thus: Toxicity in female Sprague-Dawley rat assessed as ophthalmic changes at 50 to 450 mg/kg/day, po administered for 4 weeks measured post last dose. The class given is organism-based. The conditions noted are these: in vivo, 672 h, dose 50-450 mg/kg/day. Put shortly: as §2
Series [20] in a line: Toxicity in female Sprague-Dawley rat assessed as change in mean platelet volume at 150 mg/kg/day, po administered for 4 weeks followed by 2 week recovery period (Rvb =7.1 +/- 0.5 fL). It is filed as organism-based. The conditions noted are these: in vivo, 672 h.
Series [21] is described as follows: Toxicity in male Sprague-Dawley rat assessed as mortality at 50 to 450 mg/kg/day, po administered for 4 weeks followed by 2 week recovery period. The class given is organism-based. The conditions noted are these: in vivo, 672 h, dose 50-450 mg/kg/day.
Series [22] can be described thus: Toxicity in male Sprague-Dawley rat assessed as histopathological changes at 50 to 450 mg/kg/day, po administered for 4 weeks followed by 2 week recovery period. It is filed as organism-based. The conditions noted are these: in vivo, 672 h, dose 50-450 mg/kg/day.
Series [23] is described as follows: Toxicity in male Sprague-Dawley rat assessed as effect on food consumption at 50 to 450 mg/kg/day, po administered for 4 weeks followed by 2 week recovery period measured at 1 week interval. The conditions noted are these: in vivo, 672 h, dose 50-450 mg/kg/day. It is filed as organism-based.
The nature of series [24]: Toxicity in female Sprague-Dawley rat assessed as change in neutrophil level at 450 mg/kg/day, po administered for 4 weeks followed by 2 week recovery period (Rvb =18.5 +/- 5.3 %). It is filed as organism-based. The conditions noted are these: in vivo, 672 h.
Series [25] can be described thus: Toxicity in female Sprague-Dawley rat assessed as change in hematocrit level at 50 mg/kg/day, po administered for 4 weeks followed by 2 week recovery period (Rvb =41.1 +/- 1.4 %). The conditions noted are these: in vivo, 672 h. The class given is organism-based.
Series [26] in a line: Toxicity in female Sprague-Dawley rat assessed as histopathological changes at 50 to 450 mg/kg/day, po administered for 4 weeks measured post last dose. The class given is organism-based. The conditions noted are these: in vivo, 672 h, dose 50-450 mg/kg/day. The gist of the method:
as §2

Each structure is given as a SMILES string.

Sequence of Cytochrome P450 2C19 (P33261 whole entry, canonical isoform): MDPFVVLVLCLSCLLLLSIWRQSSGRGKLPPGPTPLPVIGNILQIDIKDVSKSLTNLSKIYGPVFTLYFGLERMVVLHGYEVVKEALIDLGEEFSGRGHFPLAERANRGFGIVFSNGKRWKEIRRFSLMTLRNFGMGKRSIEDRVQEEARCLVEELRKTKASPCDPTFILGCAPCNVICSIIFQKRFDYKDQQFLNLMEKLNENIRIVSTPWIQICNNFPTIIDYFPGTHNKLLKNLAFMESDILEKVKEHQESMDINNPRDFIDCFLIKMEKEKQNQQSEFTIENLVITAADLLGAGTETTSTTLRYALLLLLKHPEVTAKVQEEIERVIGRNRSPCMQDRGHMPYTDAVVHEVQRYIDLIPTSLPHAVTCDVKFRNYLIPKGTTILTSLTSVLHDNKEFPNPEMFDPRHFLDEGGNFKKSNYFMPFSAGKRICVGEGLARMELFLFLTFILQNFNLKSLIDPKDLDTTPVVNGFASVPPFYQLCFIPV
Sequence of Cytochrome P450 2D6 (P10635 whole entry): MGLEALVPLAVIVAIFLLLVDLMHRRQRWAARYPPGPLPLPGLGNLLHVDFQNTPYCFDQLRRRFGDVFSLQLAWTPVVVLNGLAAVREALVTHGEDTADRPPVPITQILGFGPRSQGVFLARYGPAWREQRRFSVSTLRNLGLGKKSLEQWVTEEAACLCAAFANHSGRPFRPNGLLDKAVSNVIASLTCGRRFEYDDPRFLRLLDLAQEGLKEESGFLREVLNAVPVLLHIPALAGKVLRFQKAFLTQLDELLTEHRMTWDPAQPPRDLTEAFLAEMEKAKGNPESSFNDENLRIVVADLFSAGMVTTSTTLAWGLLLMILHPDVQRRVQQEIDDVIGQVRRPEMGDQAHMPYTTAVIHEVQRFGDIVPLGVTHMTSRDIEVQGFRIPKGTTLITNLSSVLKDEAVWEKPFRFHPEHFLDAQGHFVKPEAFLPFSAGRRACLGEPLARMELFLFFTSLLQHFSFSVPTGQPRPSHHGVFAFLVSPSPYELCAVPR

The term Tmax denotes the time from dosing to the highest level. Turning to `CC(=O)NC[C@@H]1OC(=O)N2c3cc(F)c(N4CC[S+]([O-])CC4)cc3OC[C@@H]12`, in series [1], the Tmax is 42 min.

Usually IC50 stands for the concentration that gives 50% inhibition. As a reminder, the half-life is how long it takes for the measured level to halve. With `CC(=O)NC[C@@H]1OC(=O)N2c3cc(F)c(N4CCSCC4)cc3OC[C@@H]12`, the Activity is 6.22 10^9/L in series [2]; 14.8% in series [3]; 56.5 fL in series [5]; 141 g/L in series [6]; 124 g/L in series [7]; 58.7 fL in series [8]. Further, the Activity is 12.2% in [9]; 44.5% in series [10]; 2.89% in series [11]; 6.9 fL in [12]; “Non-Toxic” in series [13]; 3.04 10^9/L in series [14]. For the same compound, the Activity entry is “Non-Toxic” in series [17]; “Non-Toxic” in series [19]; 7.4 fL in series [20]; “Non-Toxic” in series [21]; “Non-Toxic” in [22]; “Non-Toxic” in series [23]. Also, the Activity in series [24] is reported as 11.8%; in series [25], 38.7%; in series [26] it was “Non-Toxic”. For the same compound, the IC50 in series [4] was 48.2 µM; in [16], above 50 µM. In addition, the half-life at 2 µM in series [15] is 315 min; in [18], above 500 min.
